Measured values gathered from unrelated publications.
Lines come from different studies, so protocols differ.

SMILES	tested on	assay	system	conditions	endpoint	result
Oc1c(Cl)cc(Cl)cc1-c1[nH]c(Cl)c(Cl)c1Cl	Pseudomonas aeruginosa	microbial growth	ATCC27853		MIC	64 µM
O=c1ccc2nc3ccc(OCc4ccc([N+](=O)[O-])o4)cc3oc-2c1	Pseudomonas aeruginosa	microbial growth		24 h	MIC	> 32 µg/mL
COc1c(N2CC3CCCNC3C2)c(F)cc2c(=O)c(C(=O)OCc3cnc([N+](=O)[O-])s3)cn(C3CC3)c12 (centres unmarked)	Pseudomonas aeruginosa	microbial growth	ATCC27853		MIC	6 µM
Oc1c(Br)cc(Br)cc1-c1[nH]c(Br)c(Br)c1Br	Pseudomonas aeruginosa	microbial growth	ATCC27853		MIC	64 µM
Cc1sc2c(c1C)C(c1ccc(Cl)cc1)=N[C@@H](CC(=O)OC(C)(C)C)c1nnc(C)n1-2	Jurkat	cell growth or viability, ATP luminescence		72 h	IC50	1.01 µM
O=c1ccc2nc3ccc(O)cc3oc-2c1	Pseudomonas aeruginosa	microbial growth		24 h	MIC	> 32 µg/mL
COc1c(N2C[C@@H]3CCCN[C@@H]3C2)c(F)cc2c(=O)c(C(=O)O)cn(C3CC3)c12	Mycobacteroides abscessus	microbial growth	ATCC19977		MIC	1 µM
N.N.[Cl][Pt][Cl]	PLC	cell growth or viability, MTT		72 h	IC50	8.21 µM
